Assay results as given in ChEMBL document CHEMBL3616442, “Unconventional Knoevenagel-type indoles: Synthesis and cell-based studies for the identification of pro-apoptotic agents” (Eur J Med Chem, 2015).

What was measured:
MT4 = assay: Antiproliferative activity against human MT4 cells after 96 hrs by MTT assay; type: functional, cell-based; conditions: MT4, 96 h
Method in brief: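 Exponentially growing MT-4 cells (CD4+ human T-cells carrying integrated HTLV-1 genome), seeded at 1×10^5 cells/mL in RPMI-1640 with 10% FCS and antibiotics. Serial dilutions of compound (DMSO stock 100 mM, diluted in medium), 37 °C, 5% CO₂, 96 h. Viability read by MTT. 50% inhibition versus untreated controls by linear regression. Mean ± SD of three independent determinations.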

HL-60(TB) = assay: Growth inhibition of human HL-60(TB) cells after 48 hrs by sulforhodamine B assay; type: functional; conditions: HL-60, 48 h
Method in brief: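 NCI 60-cell-line screen, HL-60(TB) included. Compound given at five 10-fold dilutions from 10^-4 to 10^-8 M. Cells exposed for the last 48 h of a 72 h incubation. Growth or viability estimated by sulforhodamine B protein assay. GI50 is the concentration giving 50% growth inhibition. Values outside the tested range are reported as greater or less than the highest or lowest concentration.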

K562 = assay: Growth inhibition of human K562 cells after 48 hrs by sulforhodamine B assay; type: functional; conditions: K562, 48 h
Method in brief: (§1)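 NCI 60-cell-line screen. Compounds tested at five 10-fold dilutions from 10^-4 to 10^-8 M. Cells exposed for the last 48 h of a 72 h incubation, growth estimated by sulforhodamine B protein assay. GI50 is the concentration giving 50% growth inhibition. Values beyond the tested range are expressed as greater or lesser than the extreme concentration.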

[1] = Growth inhibition of human MOLT4 cells after 48 hrs by sulforhodamine B assay; type: functional; conditions: MOLT-4, 48 h; method in brief: as §1
[2] = Growth inhibition of human RPMI8226 cells after 48 hrs by sulforhodamine B assay; type: functional; conditions: RPMI-8226, 48 h
SR = assay: Growth inhibition of human SR cells after 48 hrs by sulforhodamine B assay; type: functional
A549 = assay: Growth inhibition of human A549 cells after 48 hrs by sulforhodamine B assay; type: functional; conditions: A549, 48 h; method in brief: as §1
HOP-62 = assay: Growth inhibition of human HOP62 cells after 48 hrs by sulforhodamine B assay; type: functional; conditions: HOP-62, 48 h; method in brief: as §1
[3] = Growth inhibition of human HOP92 cells after 48 hrs by sulforhodamine B assay; type: functional; conditions: HOP-92, 48 h; method in brief: as §1
NCI-H226 = assay: Growth inhibition of human NCI-H226 cells after 48 hrs by sulforhodamine B assay; type: functional; conditions: NCI-H226, 48 h; method in brief: as §1
NCI-H23 = assay: Growth inhibition of human NCI-H23 cells after 48 hrs by sulforhodamine B assay; type: functional; conditions: NCI-H23, 48 h; method in brief: as §1
NCI-H322M = assay: Growth inhibition of human NCI-H322M cells after 48 hrs by sulforhodamine B assay; type: functional; method in brief: as §1
NCI-H460 = assay: Growth inhibition of human NCI-H460 cells after 48 hrs by sulforhodamine B assay; type: functional; conditions: NCI-H460, 48 h; method in brief: as §1
[4] = Growth inhibition of human COLO205 cells after 48 hrs by sulforhodamine B assay; type: functional; conditions: COLO 205, 48 h; method in brief: as §1
HCT-116 = assay: Growth inhibition of human HCT116 cells after 48 hrs by sulforhodamine B assay; type: functional; conditions: HCT-116, 48 h; method in brief: as §1
HCT-15 = assay: Growth inhibition of human HCT15 cells after 48 hrs by sulforhodamine B assay; type: functional; conditions: HCT-15, 48 h; method in brief: as §1
HT-29 = assay: Growth inhibition of human HT-29 cells after 48 hrs by sulforhodamine B assay; type: functional; conditions: HT-29, 48 h; method in brief: as §1
KM12 = assay: Growth inhibition of human KM12 cells after 48 hrs by sulforhodamine B assay; type: functional; conditions: KM12, 48 h; method in brief: as §1
SW-620 = assay: Growth inhibition of human SW620 cells after 48 hrs by sulforhodamine B assay; type: functional; conditions: SW-620, 48 h
SF-268 = assay: Growth inhibition of human SF268 cells after 48 hrs by sulforhodamine B assay; type: functional; conditions: SF-268, 48 h
[5] = Growth inhibition of human SF295 cells after 48 hrs by sulforhodamine B assay; type: functional; conditions: SF-295, 48 h
[6] = Growth inhibition of human SF539 cells after 48 hrs by sulforhodamine B assay; type: functional; conditions: SF-539, 48 h
SNB-19 = assay: Growth inhibition of human SNB19 cells after 48 hrs by sulforhodamine B assay; type: functional; conditions: SNB-19, 48 h
SNB-75 = assay: Growth inhibition of human SNB75 cells after 48 hrs by sulforhodamine B assay; type: functional; conditions: SNB-75, 48 h
U-251 = assay: Growth inhibition of human U251 cells after 48 hrs by sulforhodamine B assay; type: functional; conditions: U-251, 48 h
M14 = assay: Growth inhibition of human M14 cells after 48 hrs by sulforhodamine B assay; type: functional; conditions: M14, 48 h; method in brief: as §1
MDA-MB-435 = assay: Growth inhibition of human MDA-MB-435 cells after 48 hrs by sulforhodamine B assay; type: functional; conditions: MDA-MB-435, 48 h; method in brief: as §1
SK-MEL-2 = assay: Growth inhibition of human SK-MEL-2 cells after 48 hrs by sulforhodamine B assay; type: functional; conditions: SK-MEL-2, 48 h
SK-MEL-28 = assay: Growth inhibition of human SK-MEL-28 cells after 48 hrs by sulforhodamine B assay; type: functional; conditions: SK-MEL-28, 48 h
SK-MEL-5 = assay: Growth inhibition of human SK-MEL-5 cells after 48 hrs by sulforhodamine B assay; type: functional; conditions: SK-MEL-5, 48 h
UACC-62 = assay: Growth inhibition of human UACC62 cells after 48 hrs by sulforhodamine B assay; type: functional; conditions: UACC-62, 48 h
IGROV-1 = assay: Growth inhibition of human IGROV1 cells after 48 hrs by sulforhodamine B assay; type: functional; conditions: IGROV-1, 48 h; method in brief: as §1
OVCAR-3 = assay: Growth inhibition of human OVCAR3 cells after 48 hrs by sulforhodamine B assay; type: functional; conditions: OVCAR-3, 48 h; method in brief: as §1
[7] = Growth inhibition of human NCI-ADR-RES cells after 48 hrs by sulforhodamine B assay; type: functional; method in brief: as §1
SK-OV-3 = assay: Growth inhibition of human SKOV3 cells after 48 hrs by sulforhodamine B assay; type: functional; conditions: SK-OV-3, 48 h
786-0 = assay: Growth inhibition of human 786-0 cells after 48 hrs by sulforhodamine B assay; type: functional; conditions: 786-0, 48 h; method in brief: as §1
A498 = assay: Growth inhibition of human A498 cells after 48 hrs by sulforhodamine B assay; type: functional; conditions: A498, 48 h; method in brief: as §1
CAKI-1 = assay: Growth inhibition of human CAKI-1 cells after 48 hrs by sulforhodamine B assay; type: functional; conditions: CAKI-1, 48 h; method in brief: as §1
[8] = Growth inhibition of human RXF393 cells after 48 hrs by sulforhodamine B assay; type: functional; conditions: RXF 393, 48 h
SN12C = assay: Growth inhibition of human SN12C cells after 48 hrs by sulforhodamine B assay; type: functional
PC-3 = assay: Growth inhibition of human PC3 cells after 48 hrs by sulforhodamine B assay; type: functional; conditions: PC-3, 48 h
DU-145 = assay: Growth inhibition of human DU145 cells after 48 hrs by sulforhodamine B assay; type: functional; conditions: DU-145, 48 h; method in brief: as §1
MCF7 = assay: Growth inhibition of human MCF7 cells after 48 hrs by sulforhodamine B assay; type: functional; conditions: MCF7, 48 h; method in brief: as §1
MDA-MB-231 = assay: Growth inhibition of human MDA-MB-231 cells after 48 hrs by sulforhodamine B assay; type: functional; conditions: MDA-MB-231, 48 h; method in brief: as §1
[9] = Growth inhibition of human Hs 578T cells after 48 hrs by sulforhodamine B assay; type: functional; method in brief: as §1
T47D = assay: Growth inhibition of human T47D cells after 48 hrs by sulforhodamine B assay; type: functional
MDA-MB-468 = assay: Growth inhibition of human MDA-MB-468 cells after 48 hrs by sulforhodamine B assay; type: functional; conditions: MDA-MB-468, 48 h; method in brief: as §1

COc1ccc(-c2[nH]c3ccc(OC)cc3c2C=C(C#N)C#N)cc1
EC50 (MT4): 0.3 µM | GI50 (HL-60(TB)): 0.363 µM | GI50 (K562): 0.345 µM | GI50 [1]: 0.369 µM | GI50 [2]: 5.1 µM | GI50 (SR): 0.152 µM | GI50 (A549): 3.8 µM | GI50 (HOP-62): 3.3 µM | GI50 [3]: 23 µM | GI50 (NCI-H226): 1.5 µM | GI50 (NCI-H23): 2 µM | GI50 (NCI-H322M): 0.38 µM | GI50 (NCI-H460): 0.472 µM | GI50 [4]: 0.291 µM | GI50 (HCT-116): 0.487 µM | GI50 (HCT-15): 0.778 µM | GI50 (HT-29): 0.407 µM | GI50 (KM12): 0.59 µM | GI50 (SW-620): 0.579 µM | GI50 (SF-268): 1.7 µM | GI50 [5]: 0.306 µM | GI50 [6]: 0.774 µM | GI50 (SNB-19): 13.7 µM | GI50 (SNB-75): 0.593 µM | GI50 (U-251): 0.635 µM | GI50 (M14): 0.308 µM | GI50 (MDA-MB-435): 0.122 µM | GI50 (SK-MEL-2): 5.9 µM | GI50 (SK-MEL-28): 1.7 µM | GI50 (SK-MEL-5): 0.324 µM | GI50 (UACC-62): 0.357 µM | GI50 (IGROV-1): 5.8 µM | GI50 (OVCAR-3): 0.424 µM | GI50 [7]: 0.403 µM | GI50 (SK-OV-3): 0.892 µM | GI50 (786-0): 14.3 µM | GI50 (A498): 0.075 µM | GI50 (CAKI-1): 0.392 µM | GI50 [8]: 5.5 µM | GI50 (SN12C): 15.9 µM | GI50 (PC-3): 0.342 µM | GI50 (DU-145): 0.917 µM | GI50 (MCF7): 0.385 µM | GI50 (MDA-MB-231): 1.3 µM | GI50 [9]: 0.513 µM | GI50 (T47D): 2.6 µM | GI50 (MDA-MB-468): 0.503 µM
